Drawing on ChEMBL document CHEMBL3112533, “Synthesis of novel, peptidic kinase inhibitors with cytostatic/cytotoxic activity” (Bioorg Med Chem, 2014), this text covers inhibition and IC50 for 18 molecules.

Each structure is given as a SMILES string. The source made the active and inactive calls. The calls are words filed in the database; no cut-off is given here. Where only a bound is given, the exact number is not on record here.

The species named for assay [1] is Homo sapiens. The experiment in a line: Inhibition of MEK/ERK1 (unknown origin) using MBP/[gamma-32P]ATP as substrate after 10 mins by scintillation counting. The method, boiled down:
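Compound at 10–150 μM in MOPS pH 7.2 buffer with β-glycerophosphate, EGTA, orthovanadate and DTT. [γ-32P]ATP at 10 μCi/reaction, 10 min at 30°C. Phosphorylated MBP was captured on P81 paper and counted by scintillation. Run in quadruplicate and given as % of no-compound control.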

The subject of assay [2] is NIH3T3. The experiment in a line: Cytotoxicity against mouse NIH/3T3 cells by crystal violet assay. The class given is cell-based. The method, boiled down: (§1)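 Parental NIH-3T3 fibroblasts and Ha-Ras-transfected RAS-3T3 cells were grown in DMEM with 10% FBS, […] and antibiotic-antimycotic at 37°C in 5% CO2. Growth retardation/cytotoxicity was read by crystal violet staining. Compounds came from 10 mM DMSO stocks.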

The nature of assay [3]: Cytotoxicity against mouse RAS-3T3 cells by crystal violet assay. The class given is functional, cell-based. Conditions: NIH3T3. The method, boiled down:
as §1

The test system of assay [4] is RAS-3T3. Description: Inhibition of MEK in mouse RAS-3T3 cells assessed as effect on unphosphorylated ERK1/2 at 40 uM by Western-blot analysis. The class given is cell-based. The method, boiled down:
(§2)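 RAS-3T3 cells were starved overnight in 2% FBS, then given 10% FBS medium with compound for 4 h. Cells were lysed in Triton X-100/Tris/EDTA/NaCl buffer with protease inhibitors. 50 μg of protein was run on 10% SDS-PAGE and blotted to nitrocellulose, with loading checked by Ponceau. Blots were probed with anti-pERK and anti-total ERK antibodies and detected by HRP chemiluminescence. Untreated cells were controls.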

Assay [5] addresses Epidermal growth factor receptor (Homo sapiens) (UniProt P00533). Description: Inhibition of EGFR (unknown origin) at 10 uM. The method, boiled down:
(§3)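 ADP-Glo luminescent kinase assay. Inhibitor at 10 μM was preincubated with kinase (1 ng) for 10 min at 25°C. Substrate (10–60 μM) and ATP (25 μM) were then added and the mix incubated 1 h at 24°C. ADP-Glo reagent was added for 40 min, then detection reagent for 30 min, and luminescence was read. Activity is given as % of uninhibited kinase. Mean ± SD of 2 independent experiments.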

Assay [6] has as its target Platelet-derived growth factor receptor beta (Homo sapiens) (UniProt P09619). The experiment in a line: Inhibition of PDGFRbeta (unknown origin) at 10 uM. The method, boiled down:
as §3

The target of assay [7] is Vascular endothelial growth factor receptor 2 (Homo sapiens) (UniProt P35968). The experiment in a line: Inhibition of KDR (unknown origin) at 10 uM. The method, boiled down:
as §3

Assay [8] addresses TRAF2 and NCK-interacting protein kinase (Homo sapiens) (UniProt Q9UKE5). The experiment in a line: Inhibition of TNIK (unknown origin) at 10 uM. The method, boiled down: as §3
In assay [9] the target is Tyrosine-protein kinase BTK (Homo sapiens) (UniProt Q06187). Description: Inhibition of BTK (unknown origin) at 10 uM. The method, boiled down: as §3
The target in assay [10] is T1, Tyrosine-protein kinase JAK3 (Homo sapiens) (UniProt P52333).
T1 sequence (whole entry): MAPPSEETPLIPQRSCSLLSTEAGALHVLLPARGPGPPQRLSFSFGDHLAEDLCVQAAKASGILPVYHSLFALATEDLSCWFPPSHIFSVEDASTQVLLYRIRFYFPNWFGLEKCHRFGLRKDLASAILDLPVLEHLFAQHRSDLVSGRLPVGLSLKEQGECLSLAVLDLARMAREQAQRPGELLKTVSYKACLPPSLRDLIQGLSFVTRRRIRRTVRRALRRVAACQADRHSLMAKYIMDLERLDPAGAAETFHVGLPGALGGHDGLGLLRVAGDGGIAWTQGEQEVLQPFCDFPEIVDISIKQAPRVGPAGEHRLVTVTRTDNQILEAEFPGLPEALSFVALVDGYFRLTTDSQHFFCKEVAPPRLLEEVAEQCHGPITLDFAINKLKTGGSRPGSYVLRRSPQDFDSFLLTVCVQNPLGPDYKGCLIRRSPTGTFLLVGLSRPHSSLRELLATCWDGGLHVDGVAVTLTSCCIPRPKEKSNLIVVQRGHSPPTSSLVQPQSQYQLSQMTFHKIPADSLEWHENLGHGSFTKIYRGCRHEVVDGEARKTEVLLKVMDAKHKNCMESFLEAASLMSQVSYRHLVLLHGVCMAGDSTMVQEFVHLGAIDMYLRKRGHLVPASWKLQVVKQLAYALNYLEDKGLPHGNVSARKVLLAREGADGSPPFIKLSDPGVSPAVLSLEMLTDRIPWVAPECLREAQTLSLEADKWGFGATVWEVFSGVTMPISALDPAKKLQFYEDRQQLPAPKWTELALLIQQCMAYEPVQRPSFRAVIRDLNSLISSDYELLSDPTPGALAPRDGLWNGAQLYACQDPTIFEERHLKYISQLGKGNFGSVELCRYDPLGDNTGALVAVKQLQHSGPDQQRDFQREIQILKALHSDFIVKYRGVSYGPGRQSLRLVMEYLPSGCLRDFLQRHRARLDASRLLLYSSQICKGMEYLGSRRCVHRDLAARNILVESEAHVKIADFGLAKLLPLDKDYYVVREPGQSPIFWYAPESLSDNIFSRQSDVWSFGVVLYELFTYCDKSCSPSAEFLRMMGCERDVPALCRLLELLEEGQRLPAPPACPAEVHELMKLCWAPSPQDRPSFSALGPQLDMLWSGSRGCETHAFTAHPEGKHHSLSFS
Description: Inhibition of JAK3 (unknown origin) at 10 uM. The method, boiled down: as §3

Assay [11] deals with Fibroblast growth factor receptor 2 (Homo sapiens) (UniProt P21802). The experiment in a line: Inhibition of FGFR2 (unknown origin) at 10 uM. The method, boiled down: as §3
Assay [12] addresses Tyrosine-protein kinase JAK2 (Homo sapiens) (UniProt O60674). Description: Inhibition of JAK2 (unknown origin) at 10 uM. The procedure, abridged:
as §3

The target in assay [13] is Serine/threonine-protein kinase pim-1 (Homo sapiens) (UniProt P11309). The experiment in a line: Inhibition of PIM1 (unknown origin) at 10 uM. The procedure, abridged:
as §3

Assay [14] addresses Receptor-type tyrosine-protein kinase FLT3 (Homo sapiens) (UniProt P36888). Description: Inhibition of FLT3 (unknown origin) at 10 uM. The method, boiled down:
as §3

Assay [15] concerns the target Insulin-like growth factor 1 receptor (Homo sapiens) (UniProt P08069). The experiment in a line: Inhibition of IGF1R (unknown origin) at 10 uM. The method, boiled down: as §3
For assay [16], the target named is T2, Aurora kinase A (Homo sapiens) (UniProt O14965).
T2 sequence (whole entry): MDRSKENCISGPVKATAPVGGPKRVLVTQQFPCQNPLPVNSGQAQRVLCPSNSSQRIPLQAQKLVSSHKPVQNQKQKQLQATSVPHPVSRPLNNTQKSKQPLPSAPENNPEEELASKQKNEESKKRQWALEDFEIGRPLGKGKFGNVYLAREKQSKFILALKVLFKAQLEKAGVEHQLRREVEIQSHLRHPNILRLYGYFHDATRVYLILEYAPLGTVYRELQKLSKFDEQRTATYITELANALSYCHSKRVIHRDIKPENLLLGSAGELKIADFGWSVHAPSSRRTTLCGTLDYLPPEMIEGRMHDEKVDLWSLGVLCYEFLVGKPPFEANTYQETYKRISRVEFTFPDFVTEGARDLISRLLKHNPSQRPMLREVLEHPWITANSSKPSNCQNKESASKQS
Description: Inhibition of aurora-A (unknown origin) at 10 uM. The procedure, abridged:
as §3

Assay [17] addresses ALK tyrosine kinase receptor (Homo sapiens) (UniProt Q9UM73). Description: Inhibition of ALK (unknown origin) at 10 uM. The method, boiled down:
as §3

In assay [18] the target is Mitogen-activated protein kinase 3 (Homo sapiens) (UniProt P27361). The experiment in a line: Competitive inhibition of activated ERK1 (unknown origin) using […] as substrate. The procedure, abridged:
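Activated pERK1 (20 ng) with inhibitor held at 5 μM and MBP varied from 0.2 to 200 μg per reaction. Non-radioactive ATP at 0.2 μM. Remaining ATP was measured by luciferase luminescence, and activity was taken from ATP consumption. Controls lacked inhibitor but had matching MBP amounts. Mean ± SD from 3 independent experiments.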

For assay [19] the target is unchanged. The experiment in a line: Inhibition of activated ERK1 (unknown origin) using […] as substrate. The procedure, abridged: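 Activated pERK1 (20 ng) with MBP (20 μg) and compound at final 0.05–5 μM. Non-radioactive ATP at 0.2 μM. Residual ATP was measured by luciferase luminescence, and relative activity was derived from ATP consumption versus compound-free control. Mean ± SD from 3 independent experiments.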

Assay [20] has as its system RAS-3T3. The experiment in a line: Inhibition of MEK-mediated ERK1/2 phosphorylation in mouse RAS-3T3 cells at 40 uM by ELISA. The class given is cell-based. The procedure, abridged:
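RAS-3T3 cells were pre-starved overnight in 2% FBS, then treated with compound in 10% FBS medium for 4 h. Lysates were assayed with a pERK1/2-specific sandwich ELISA and absorbance read at 405 nm. Untreated cells were controls.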
Background: An ELISA detects its analyte on a solid surface through an enzyme-linked reagent.

The subject of assay [21] is RAS-3T3. Description: Inhibition of MEK-mediated ERK1/2 phosphorylation in mouse RAS-3T3 cells at 40 uM by Western-blot analysis. It is filed as cell-based. The procedure, abridged:
as §2

Chain of Mitogen-activated protein kinase 3 (Homo sapiens) (P27361 whole entry): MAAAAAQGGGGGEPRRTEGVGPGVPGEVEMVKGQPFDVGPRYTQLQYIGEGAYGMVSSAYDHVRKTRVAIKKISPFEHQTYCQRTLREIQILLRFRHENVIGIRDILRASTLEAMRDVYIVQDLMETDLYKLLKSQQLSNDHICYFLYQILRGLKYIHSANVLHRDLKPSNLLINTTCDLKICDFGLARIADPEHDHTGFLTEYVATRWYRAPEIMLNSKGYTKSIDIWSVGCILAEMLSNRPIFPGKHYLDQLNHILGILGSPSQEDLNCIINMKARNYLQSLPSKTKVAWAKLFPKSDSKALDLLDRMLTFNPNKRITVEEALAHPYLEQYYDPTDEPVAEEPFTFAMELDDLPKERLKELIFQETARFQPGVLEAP
Chain of Platelet-derived growth factor receptor beta (Homo sapiens) (P09619 whole entry): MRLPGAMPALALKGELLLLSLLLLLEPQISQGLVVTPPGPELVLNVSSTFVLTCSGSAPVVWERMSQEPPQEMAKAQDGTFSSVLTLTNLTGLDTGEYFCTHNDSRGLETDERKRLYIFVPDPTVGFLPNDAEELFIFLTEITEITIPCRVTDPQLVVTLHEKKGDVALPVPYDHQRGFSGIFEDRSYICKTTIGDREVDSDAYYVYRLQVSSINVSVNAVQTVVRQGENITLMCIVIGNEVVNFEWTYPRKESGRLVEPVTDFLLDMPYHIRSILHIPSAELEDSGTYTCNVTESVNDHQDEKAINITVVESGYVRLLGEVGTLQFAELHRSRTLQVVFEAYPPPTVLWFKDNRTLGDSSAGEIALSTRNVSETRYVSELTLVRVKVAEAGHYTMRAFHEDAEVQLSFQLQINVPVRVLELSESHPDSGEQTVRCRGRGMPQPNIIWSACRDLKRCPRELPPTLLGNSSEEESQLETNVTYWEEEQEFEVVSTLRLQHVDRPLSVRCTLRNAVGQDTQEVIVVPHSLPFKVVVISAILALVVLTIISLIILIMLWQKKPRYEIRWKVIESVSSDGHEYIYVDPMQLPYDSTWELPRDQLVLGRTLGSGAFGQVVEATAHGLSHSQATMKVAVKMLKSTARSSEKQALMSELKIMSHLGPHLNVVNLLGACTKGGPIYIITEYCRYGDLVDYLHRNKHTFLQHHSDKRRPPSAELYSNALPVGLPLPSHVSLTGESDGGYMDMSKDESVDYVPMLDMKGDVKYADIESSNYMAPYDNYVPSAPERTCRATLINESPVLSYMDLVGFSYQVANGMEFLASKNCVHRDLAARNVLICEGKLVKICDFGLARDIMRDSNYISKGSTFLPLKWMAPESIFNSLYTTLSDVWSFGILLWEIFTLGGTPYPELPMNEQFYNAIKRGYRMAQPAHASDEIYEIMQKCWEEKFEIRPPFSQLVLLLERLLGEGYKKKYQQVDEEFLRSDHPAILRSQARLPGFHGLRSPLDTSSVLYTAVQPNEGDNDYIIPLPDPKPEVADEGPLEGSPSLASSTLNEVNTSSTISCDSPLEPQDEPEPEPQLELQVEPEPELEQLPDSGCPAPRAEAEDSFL
Chain of ALK tyrosine kinase receptor (Homo sapiens) (Q9UM73 19-1620 limits assumed): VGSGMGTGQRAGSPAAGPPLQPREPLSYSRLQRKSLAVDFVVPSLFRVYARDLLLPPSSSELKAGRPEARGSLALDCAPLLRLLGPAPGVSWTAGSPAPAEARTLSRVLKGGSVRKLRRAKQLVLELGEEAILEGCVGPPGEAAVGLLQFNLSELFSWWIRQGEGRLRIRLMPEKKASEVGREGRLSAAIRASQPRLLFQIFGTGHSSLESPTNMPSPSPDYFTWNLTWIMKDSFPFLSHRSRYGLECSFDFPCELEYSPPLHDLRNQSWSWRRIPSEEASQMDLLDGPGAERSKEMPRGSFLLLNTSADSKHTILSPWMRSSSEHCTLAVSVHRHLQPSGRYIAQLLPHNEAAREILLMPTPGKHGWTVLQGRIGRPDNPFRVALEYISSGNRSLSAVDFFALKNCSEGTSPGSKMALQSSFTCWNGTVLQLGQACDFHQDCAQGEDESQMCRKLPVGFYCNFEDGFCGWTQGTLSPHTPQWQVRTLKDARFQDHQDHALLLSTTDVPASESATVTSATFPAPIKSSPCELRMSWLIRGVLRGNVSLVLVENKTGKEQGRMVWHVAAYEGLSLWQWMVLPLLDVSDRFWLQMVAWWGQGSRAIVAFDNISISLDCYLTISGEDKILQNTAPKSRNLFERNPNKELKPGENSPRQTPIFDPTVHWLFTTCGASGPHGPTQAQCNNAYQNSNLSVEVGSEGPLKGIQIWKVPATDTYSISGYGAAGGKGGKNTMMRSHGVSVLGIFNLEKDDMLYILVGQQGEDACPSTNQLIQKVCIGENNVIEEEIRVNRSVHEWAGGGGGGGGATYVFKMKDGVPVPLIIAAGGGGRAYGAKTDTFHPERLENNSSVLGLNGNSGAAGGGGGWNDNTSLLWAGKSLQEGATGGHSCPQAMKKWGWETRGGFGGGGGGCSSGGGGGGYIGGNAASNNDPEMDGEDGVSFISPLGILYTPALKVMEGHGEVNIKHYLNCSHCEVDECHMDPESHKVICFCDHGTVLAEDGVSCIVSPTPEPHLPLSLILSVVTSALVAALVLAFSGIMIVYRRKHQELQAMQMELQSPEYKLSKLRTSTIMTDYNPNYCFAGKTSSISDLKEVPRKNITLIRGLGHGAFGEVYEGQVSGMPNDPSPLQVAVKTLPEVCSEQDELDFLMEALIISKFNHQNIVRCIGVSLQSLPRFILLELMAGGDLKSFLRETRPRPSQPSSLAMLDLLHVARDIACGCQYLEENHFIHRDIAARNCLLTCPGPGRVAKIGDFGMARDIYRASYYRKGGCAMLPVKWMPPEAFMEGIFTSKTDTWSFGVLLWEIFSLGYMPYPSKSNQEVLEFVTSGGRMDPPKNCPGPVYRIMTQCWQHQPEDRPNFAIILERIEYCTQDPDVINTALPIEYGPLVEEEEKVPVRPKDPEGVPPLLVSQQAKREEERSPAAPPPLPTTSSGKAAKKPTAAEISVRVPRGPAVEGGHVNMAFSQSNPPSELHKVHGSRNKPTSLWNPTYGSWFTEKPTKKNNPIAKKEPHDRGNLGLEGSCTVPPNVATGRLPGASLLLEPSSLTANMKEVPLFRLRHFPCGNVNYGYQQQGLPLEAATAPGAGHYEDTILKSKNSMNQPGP
Chain of Serine/threonine-protein kinase pim-1 (Homo sapiens) (P11309 whole entry, looked up): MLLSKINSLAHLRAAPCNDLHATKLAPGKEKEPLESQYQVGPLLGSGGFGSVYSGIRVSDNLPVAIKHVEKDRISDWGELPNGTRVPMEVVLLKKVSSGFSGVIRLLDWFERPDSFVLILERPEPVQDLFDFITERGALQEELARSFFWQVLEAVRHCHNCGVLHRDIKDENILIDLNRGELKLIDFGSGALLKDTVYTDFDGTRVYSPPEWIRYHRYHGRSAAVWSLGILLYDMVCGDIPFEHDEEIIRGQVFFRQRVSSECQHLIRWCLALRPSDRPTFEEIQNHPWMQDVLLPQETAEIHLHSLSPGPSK
Chain of Vascular endothelial growth factor receptor 2 (Homo sapiens) (P35968 whole entry): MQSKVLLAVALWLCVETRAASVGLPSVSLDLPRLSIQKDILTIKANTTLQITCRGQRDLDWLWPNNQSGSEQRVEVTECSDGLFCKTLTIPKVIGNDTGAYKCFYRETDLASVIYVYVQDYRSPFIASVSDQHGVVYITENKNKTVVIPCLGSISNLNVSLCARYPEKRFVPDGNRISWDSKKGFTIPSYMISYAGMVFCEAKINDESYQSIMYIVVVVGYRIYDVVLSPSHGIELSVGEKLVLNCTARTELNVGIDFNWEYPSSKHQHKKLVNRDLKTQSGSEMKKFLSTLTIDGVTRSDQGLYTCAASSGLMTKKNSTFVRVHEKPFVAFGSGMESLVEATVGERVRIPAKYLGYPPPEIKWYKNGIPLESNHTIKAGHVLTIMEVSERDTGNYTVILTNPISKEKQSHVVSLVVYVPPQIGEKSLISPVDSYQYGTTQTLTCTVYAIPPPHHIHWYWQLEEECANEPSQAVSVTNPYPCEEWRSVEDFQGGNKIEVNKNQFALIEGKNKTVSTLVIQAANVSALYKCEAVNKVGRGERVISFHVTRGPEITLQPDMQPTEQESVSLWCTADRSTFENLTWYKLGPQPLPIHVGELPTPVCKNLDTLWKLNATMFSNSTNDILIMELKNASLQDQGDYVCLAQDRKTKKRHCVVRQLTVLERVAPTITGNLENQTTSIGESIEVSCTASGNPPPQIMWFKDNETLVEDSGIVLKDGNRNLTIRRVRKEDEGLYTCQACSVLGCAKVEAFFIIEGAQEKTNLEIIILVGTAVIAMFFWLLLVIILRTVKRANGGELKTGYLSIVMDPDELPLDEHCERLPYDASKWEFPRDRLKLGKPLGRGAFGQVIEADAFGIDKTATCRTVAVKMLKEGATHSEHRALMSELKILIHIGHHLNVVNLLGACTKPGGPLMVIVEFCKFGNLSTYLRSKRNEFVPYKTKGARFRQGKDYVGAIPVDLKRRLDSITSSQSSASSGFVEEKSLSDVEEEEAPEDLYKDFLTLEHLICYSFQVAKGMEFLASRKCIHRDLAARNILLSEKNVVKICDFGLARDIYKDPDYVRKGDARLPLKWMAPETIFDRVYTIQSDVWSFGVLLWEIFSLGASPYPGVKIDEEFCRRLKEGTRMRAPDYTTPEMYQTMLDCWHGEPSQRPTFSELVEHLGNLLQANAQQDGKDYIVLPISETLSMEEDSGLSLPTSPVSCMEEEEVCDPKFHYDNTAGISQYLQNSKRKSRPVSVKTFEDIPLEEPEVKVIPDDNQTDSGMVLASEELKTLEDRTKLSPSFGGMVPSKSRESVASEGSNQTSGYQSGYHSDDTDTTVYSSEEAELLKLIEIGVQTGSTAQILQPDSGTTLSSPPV

Usually inhibition stands for the change of the read-out against control, counted positive when it falls. For `CCCCCCCCC[C@@H](NC(=O)CNC(=O)OCc1ccccc1)C(=O)NCc1ccc(OC)cc1`, the inhibition result in assay [1] is “Active”.
Usually IC50 stands for the point on the concentration scale where inhibition reaches its midpoint. A high value points to weaker potency. Turning to `COc1ccc(CNC(=O)C(NC(=O)CNC(=O)OCc2ccccc2)C2CCCCC2)cc1` (racemic), the IC50 turned out to be 50 µM in assay [2] and 40 µM in assay [3].
In the same order, the values of `CCCCCCCCCC(C(=O)NCc1ccc(OC)cc1)N(C)C(=O)CNC(=O)OCc1ccccc1` (racemic) are 30 µM and 30 µM.
With `CCCCCCCCC[C@H](NC(=O)CNC(=O)OCc1ccccc1)C(=O)NCc1ccc(OC)cc1`, the inhibition entry in assay [1] is “Active”.
On to `CCCCCCCCCC(NC(=O)[C@H](C)NC(=O)OCc1ccccc1)C(=O)NCc1ccc(OC)cc1` (mixture of isomers), for which the IC50 in assay [2] is 150 µM; in assay [3], 55 µM.
On to `CCCCCCCCCC(NC(=O)CNC(=O)OCc1ccccc1)C(=O)NCCc1ccccc1` (racemic), for which the inhibition entry in [4], in [5], in assay [6], in assay [7], in assay [8] and in [9] was “inactive” each time. Moreover, the inhibition entry in assay [10], in [11], in assay [12], in assay [13], in [14] and in assay [15] was “inactive” each time. For the same molecule, the inhibition entry in assay [16] and in [17] was “inactive” each time. Further, the inhibition result in [18] and in assay [21] was “Active” in each case. Also, the inhibition result in [19] is “Dose-dependent effect”; in assay [20], 90%.
Turning to `CCCCCCCC(NC(=O)CNC(=O)OCc1ccccc1)C(=O)NCc1ccc(OC)cc1OC` (racemic), the IC50 turned out to be 50 µM in assay [2] and 40 µM in [3].
With `COc1ccc(CNC(=O)C(Cc2ccc(OC)cc2)NC(=O)CNC(=O)OCc2ccccc2)cc1` (racemic), the IC50 in assay [2] and in [3] was over 100 µM in each case.
Consider `CCCCCCCC(NC(=O)CNC(=O)OCc1ccccc1)C(=O)NCc1ccccc1` (racemic), for which the IC50 in [2] was 38 µM; in [3], 33 µM.
For `COc1ccc(CNC(=O)C(Cc2ccccc2)NC(=O)CNC(=O)OCc2ccccc2)cc1` (racemic), in that order: over 100 µM and over 100 µM.
Turning to `COc1ccc(CNC(=O)C(CC(C)C)NC(=O)CNC(=O)OCc2ccccc2)cc1` (racemic), the IC50 in [2] and in assay [3] was over 100 µM in each case.
In the case of `CCCCCCCC(NC(=O)CNC(=O)OCc1ccccc1)C(=O)NC1CCCCC1` (racemic), the values for the IC50 in assay [2] and in [3] were 40 µM and 30 µM, respectively.
For `COc1ccc(CNC(=O)C(CCCCCNC(=O)OC(C)(C)C)NC(=O)CNC(=O)OCc2ccccc2)cc1` (racemic), in that order: over 100 µM and over 100 µM.
In the same order, the values of `CCCCCCCC(NC(=O)CNC(=O)OCc1ccccc1)C(=O)NCc1ccc(OC)cc1` (racemic) are 40 µM and 40 µM.
Turning to `CCCCCCCCCC(NC(=O)[C@H](Cc1ccccc1)NC(=O)OCc1ccccc1)C(=O)NCc1ccc(OC)cc1` (mixture of isomers), the IC50 in [2] was over 200 µM; in assay [3], 68 µM.
In the same order, the values of `CCCCCCCCCC(NC(=O)[C@H](CC(C)C)NC(=O)OCc1ccccc1)C(=O)NCc1ccc(OC)cc1` (mixture of isomers) are over 200 µM and 50 µM.
As to `CCCCCCCC(NC(=O)CNC(=O)OCc1ccccc1)C(=O)NCCc1ccccc1` (racemic), the IC50 in assay [2] stood at 33 µM; in assay [3], 20 µM.
Turning to `CCCCCCCCCC(NC(=O)CNC(=O)OCc1ccccc1)C(=O)NCc1ccc(OC)cc1` (racemic), in assay [1], the inhibition entry was “Dose-dependent effect”. Further, the half-maximal inhibitory concentration (IC50) in assay [2] was found to be 55 µM; in assay [3], 19 µM.
